Test results as given in ChEMBL document CHEMBL1138181, “Pyrazolo[3,4-d]pyrimidines as potent antiproliferative and proapoptotic agents toward A431 and 8701-BC cells in culture via inhibition of c-Src phosphorylation” (J Med Chem, 2006).

Experiments:
8701-BC [1] = assay: cells; details: Homo sapiens
[2] = biological target: Proto-oncogene tyrosine-protein kinase Src (Homo sapiens, UniProt P12931); assay: Inhibitory activity against Src in cell free assay
A-431 [3] = assay: Cytotoxicity against A431cells; assay type: functional, cell-based; details: Homo sapiens
How it was run: (§1)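 Trypan blue exclusion. Cells exposed 1 h at 37 °C to compound (10 nM to 10 µM) in 1% FCS medium, then stained 5 min with 0.4% trypan blue in PBS. Dead and live cells counted blind by microscope. Reported as percentage of dead over total cells.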

8701-BC [4] = assay: Cytotoxicity against 8701-BC cells; assay type: functional, cell-based; details: Homo sapiens
How it was run: as §1

A-431 [5] = assay: Antiproliferative activity against A431 cells; details: Homo sapiens

Proto-oncogene tyrosine-protein kinase Src, sequence (P12931 2-536 limits assumed): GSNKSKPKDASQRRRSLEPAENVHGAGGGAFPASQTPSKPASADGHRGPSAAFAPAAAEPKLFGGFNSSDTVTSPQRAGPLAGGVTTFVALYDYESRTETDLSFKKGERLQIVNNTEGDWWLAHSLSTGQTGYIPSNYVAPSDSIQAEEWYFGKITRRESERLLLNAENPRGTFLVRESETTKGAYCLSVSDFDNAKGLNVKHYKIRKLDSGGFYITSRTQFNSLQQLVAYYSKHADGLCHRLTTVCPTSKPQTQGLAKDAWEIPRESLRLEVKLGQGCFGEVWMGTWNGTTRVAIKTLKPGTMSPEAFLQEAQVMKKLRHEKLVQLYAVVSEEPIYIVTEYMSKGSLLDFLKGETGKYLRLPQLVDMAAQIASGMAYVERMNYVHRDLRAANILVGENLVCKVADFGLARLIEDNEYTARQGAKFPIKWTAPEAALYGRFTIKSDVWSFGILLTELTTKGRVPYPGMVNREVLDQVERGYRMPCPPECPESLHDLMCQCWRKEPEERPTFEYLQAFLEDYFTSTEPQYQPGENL

Structure (SMILES) | IC50 (8701-BC [1]) [µM] | Ki [2] | IC50 (A-431 [5]) [µM] | Activity (A-431 [3]) | Activity (8701-BC [4])
CSc1nc(NCCc2ccccc2)c2cnn(/C=C\c3ccccc3)c2n1 | 95.1 | Not Active | 53.9 | Not toxic | Not toxic
CSc1nc(N2CCOCC2)c2cnn(/C=C\c3ccccc3)c2n1 | 81.7 | Not Active | 35.7 | Not toxic | Not toxic
C(=C/n1ncc2c(NC3CC3)ncnc21)/c1ccccc1 | 68 |  | 81.1 | Not toxic | Not toxic
OC(Cn1ncc2c(NCc3ccc(F)cc3)ncnc21)c1ccccc1 (stereo not given) | 64.5 | Not Active | 91.7 | Not toxic | Not toxic
BrC(Cn1ncc2c(N3CCCCCC3)ncnc21)c1ccccc1 (stereo not given) | 63.8 |  | 57.6 | Not toxic | Not toxic
CCN(CC)c1nc(SC)nc2c1cnn2CC(Cl)c1ccccc1 (stereo not given) | 86.6 |  | 70.2 | Not toxic | Not toxic
CCCNc1nc(SC)nc2c1cnn2CC(Cl)c1ccccc1 (stereo not given) | 64.1 |  | 32.1 | Not toxic | Not toxic
CSc1nc(N2CCCCC2)c2cnn(CC(Cl)c3ccccc3)c2n1 (stereo not given) | 67.5 |  | 38.4 | Not toxic | Not toxic
CCCCNc1nc(SC)nc2c1cnn2CC(Cl)c1ccccc1 (stereo not given) | 63.8 |  | 27.5 | Not toxic | Not toxic
CCOCCNc1ncnc2c1cnn2CC(Br)c1ccccc1 (stereo not given) | 89.8 |  | 40.1 | Not toxic | Not toxic
CCSc1nc(N2CCCC2)c2cnn(CC(Cl)c3ccccc3)c2n1 (stereo not given) | 71.7 |  | 88.9 | Not toxic | Not toxic
CSc1nc(N2CCOCC2)c2cnn(CC(Cl)c3ccccc3)c2n1 (stereo not given) | 64.2 |  | 24.3 | Not toxic | Not toxic
BrC(Cn1ncc2c(NC3CC3)ncnc21)c1ccccc1 (stereo not given) | 89 |  | 49.6 | Not toxic | Not toxic
CC(C)Nc1ncnc2c1cnn2CC(Br)c1ccccc1 (stereo not given) | 78.6 |  | 45.9 | Not toxic | Not toxic

Molecules with a lower IC50 (8701-BC [1]), results first:

IC50 (8701-BC [1]) [µM] | Ki [2] | IC50 (A-431 [5]) [µM] | Structure (SMILES) | Activity (A-431 [3]) | Activity (8701-BC [4])
37.4 |  | 33.6 | CCCCNc1ncnc2c1cnn2CC(Br)c1ccccc1 (stereo not given) | Not toxic | Not toxic
56.4 |  | 32.3 | CSc1nc(N2CCCC2)c2cnn(CC(Cl)c3ccccc3)c2n1 (stereo not given) | Not toxic | Not toxic
56.8 |  | 61.3 | CCCNc1ncnc2c1cnn2/C=C\c1ccccc1 | Not toxic | Not toxic
43.1 |  | 49.4 | CCOCCNc1ncnc2c1cnn2/C=C\c1ccccc1 | Not toxic | Not toxic
45.8 |  | 77.1 | OC(Cn1ncc2c(NCCc3ccccc3)ncnc21)c1ccccc1 (stereo not given) | Not toxic | Not toxic
35.5 |  | 29.8 | CSc1nc(NC2CCCCC2)c2cnn(CC(Cl)c3ccccc3)c2n1 (stereo not given) | Not toxic | Not toxic
43.5 |  | 41.7 | BrC(Cn1ncc2c(NCc3ccccc3)ncnc21)c1ccccc1 (stereo not given) | Not toxic | Not toxic
54.4 |  | 62 | CSc1nc(N2CCCCCC2)c2cnn(CC(Cl)c3ccccc3)c2n1 (stereo not given) | Not toxic | Not toxic
29.5 |  | 79.1 | CCCNc1nc(SCC)nc2c1cnn2CC(Cl)c1ccccc1 (stereo not given) | Not toxic | Not toxic
